In ChEMBL document CHEMBL1158632, “Design, synthesis, and antibacterial activity of 2,5-dihydropyrrole formyl hydroxyamino derivatives as novel peptide deformylase inhibitors” (2010):
Values after ≈ are worked out from the molar mass of the structure shown.

How the values were obtained:
Assay type in all cases: functional
Staphylococcus aureus [1] = assay: Antibacterial activity against Staphylococcus aureus ATCC 25923 by microbroth dilution technique
How it was run: (§1)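 Read-out was the minimum inhibitory concentration (MIC), found by broth microdilution.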

[2] = test system: Staphylococcus epidermidis; assay: Antibacterial activity against Staphylococcus epidermidis ATCC 12228 by microbroth dilution technique; how it was run: as §1
Escherichia coli [3] = assay: Antibacterial activity against Escherichia coli ATCC 35218 by microbroth dilution technique; how it was run: as §1
Escherichia coli [4] = assay: Antibacterial activity against Escherichia coli ATCC 25922 by microbroth dilution technique; how it was run: as §1
Staphylococcus aureus [5] = assay: Antibacterial activity against methicillin-resistant Staphylococcus aureus ATCC 43300 by microbroth dilution technique
Staphylococcus aureus [6] = assay: Antibacterial activity against methicillin-susceptible Staphylococcus aureus ATCC 29213 by microbroth dilution technique; how it was run: as §1

CCCC[C@H](CN(O)C=O)C(=O)N1CC=C[C@H]1C(=O)Nc1ccccn1
MIC (Staphylococcus aureus [1]): 0.125 mg/L (≈ 0.347 µM)
MIC [2]: 0.5 mg/L (≈ 1.39 µM)
MIC (Escherichia coli [3]): 32 mg/L (≈ 88.8 µM)
MIC (Escherichia coli [4]): > 64 mg/L
MIC (Staphylococcus aureus [5]): 0.125 mg/L (≈ 0.347 µM)
MIC (Staphylococcus aureus [6]): 1 mg/L (≈ 2.77 µM)

CCCC[C@H](CN(O)C=O)C(=O)N1CC=C[C@H]1C(=O)Nc1ccc(F)cn1
MIC (Staphylococcus aureus [1]): 0.5 mg/L (≈ 1.32 µM)
MIC [2]: 0.5 mg/L (≈ 1.32 µM)
MIC (Escherichia coli [3]): 64 mg/L (≈ 169 µM)
MIC (Escherichia coli [4]): > 64 mg/L
MIC (Staphylococcus aureus [5]): 0.25 mg/L (≈ 0.661 µM)
MIC (Staphylococcus aureus [6]): 1 mg/L (≈ 2.64 µM)

CCCC[C@H](CN(O)C=O)C(=O)N1CC=C[C@H]1C(=O)Nc1ccc(F)c[n+]1[O-]
MIC (Staphylococcus aureus [1]): 0.5 mg/L (≈ 1.27 µM)
MIC [2]: 1 mg/L (≈ 2.54 µM)
MIC (Escherichia coli [3]): 64 mg/L (≈ 162 µM)
MIC (Escherichia coli [4]): > 64 mg/L
MIC (Staphylococcus aureus [5]): 0.5 mg/L (≈ 1.27 µM)
MIC (Staphylococcus aureus [6]): 1 mg/L (≈ 2.54 µM)

CCCC[C@H](CN(O)C=O)C(=O)N1CC=C[C@H]1C(=O)Nc1ncc(C)s1
MIC (Staphylococcus aureus [1]): 0.0625 mg/L (≈ 0.164 µM)
MIC [2]: 0.25 mg/L (≈ 0.657 µM)
MIC (Escherichia coli [3]): 16 mg/L (≈ 42.1 µM)
MIC (Escherichia coli [4]): 32 mg/L (≈ 84.1 µM)
MIC (Staphylococcus aureus [5]): 0.125 mg/L (≈ 0.329 µM)
MIC (Staphylococcus aureus [6]): 0.25 mg/L (≈ 0.657 µM)

CCCC[C@H](CN(O)C=O)C(=O)N1CC=C[C@H]1C(=O)N1CCOCC1
MIC (Staphylococcus aureus [1]): > 64 mg/L
MIC [2]: > 64 mg/L
MIC (Escherichia coli [3]): > 64 mg/L
MIC (Escherichia coli [4]): > 64 mg/L
MIC (Staphylococcus aureus [5]): 32 mg/L (≈ 90.5 µM)
MIC (Staphylococcus aureus [6]): > 64 mg/L

CCCC[C@H](CN(O)C=O)C(=O)N1CC=C[C@H]1C(=O)NC1CC1
MIC (Staphylococcus aureus [1]): 64 mg/L (≈ 198 µM)
MIC [2]: 4 mg/L (≈ 12.4 µM)
MIC (Escherichia coli [3]): 32 mg/L (≈ 99 µM)
MIC (Escherichia coli [4]): 64 mg/L (≈ 198 µM)
MIC (Staphylococcus aureus [5]): 2 mg/L (≈ 6.18 µM)
MIC (Staphylococcus aureus [6]): 32 mg/L (≈ 99 µM)

CCCC[C@H](CN(O)C=O)C(=O)N1CC=C[C@H]1C(=O)Nc1ccc(Cl)cc1
MIC (Staphylococcus aureus [1]): 8 mg/L (≈ 20.3 µM)
MIC [2]: 4 mg/L (≈ 10.2 µM)
MIC (Escherichia coli [3]): > 64 mg/L
MIC (Escherichia coli [4]): > 64 mg/L
MIC (Staphylococcus aureus [5]): 1 mg/L (≈ 2.54 µM)
MIC (Staphylococcus aureus [6]): 2 mg/L (≈ 5.08 µM)

CCCC[C@H](CN(O)C=O)C(=O)N1CC=C[C@H]1C(=O)Nc1ccccc1Br
MIC (Staphylococcus aureus [1]): 32 mg/L (≈ 73 µM)
MIC [2]: 8 mg/L (≈ 18.3 µM)
MIC (Escherichia coli [3]): > 64 mg/L
MIC (Escherichia coli [4]): > 64 mg/L
MIC (Staphylococcus aureus [5]): 1 mg/L (≈ 2.28 µM)
MIC (Staphylococcus aureus [6]): 4 mg/L (≈ 9.13 µM)

CCCC[C@H](CN(O)C=O)C(=O)N1CC=C[C@H]1C(=O)Nc1cccc(Br)c1
MIC (Staphylococcus aureus [1]): 8 mg/L (≈ 18.3 µM)
MIC [2]: 1 mg/L (≈ 2.28 µM)
MIC (Escherichia coli [3]): 16 mg/L (≈ 36.5 µM)
MIC (Escherichia coli [4]): 64 mg/L (≈ 146 µM)
MIC (Staphylococcus aureus [5]): 0.125 mg/L (≈ 0.285 µM)
MIC (Staphylococcus aureus [6]): 1 mg/L (≈ 2.28 µM)

CCCC[C@H](CN(O)C=O)C(=O)N1CC=C[C@H]1C(=O)Nc1ccc(Br)cc1
MIC (Staphylococcus aureus [1]): 4 mg/L (≈ 9.13 µM)
MIC [2]: 2 mg/L (≈ 4.56 µM)
MIC (Escherichia coli [3]): > 64 mg/L
MIC (Escherichia coli [4]): > 64 mg/L
MIC (Staphylococcus aureus [5]): 0.5 mg/L (≈ 1.14 µM)
MIC (Staphylococcus aureus [6]): 1 mg/L (≈ 2.28 µM)

CCCC[C@H](CN(O)C=O)C(=O)N1CC=C[C@H]1C(=O)Nc1ccccc1Cl
MIC (Staphylococcus aureus [1]): 0.5 mg/L (≈ 1.27 µM)
MIC [2]: 1 mg/L (≈ 2.54 µM)
MIC (Escherichia coli [3]): 64 mg/L (≈ 162 µM)
MIC (Escherichia coli [4]): > 64 mg/L
MIC (Staphylococcus aureus [5]): 0.25 mg/L (≈ 0.635 µM)
MIC (Staphylococcus aureus [6]): 2 mg/L (≈ 5.08 µM)

CCCC[C@H](CN(O)C=O)C(=O)N1CC=C[C@H]1C(=O)Nc1ccc(F)cc1
MIC (Staphylococcus aureus [1]): 2 mg/L (≈ 5.3 µM)
MIC [2]: 4 mg/L (≈ 10.6 µM)
MIC (Escherichia coli [3]): 64 mg/L (≈ 170 µM)
MIC (Escherichia coli [4]): > 64 mg/L
MIC (Staphylococcus aureus [5]): 1 mg/L (≈ 2.65 µM)
MIC (Staphylococcus aureus [6]): 2 mg/L (≈ 5.3 µM)

CCCC[C@H](CN(O)C=O)C(=O)N1CC=C[C@H]1C(=O)Nc1ccc([N+](=O)[O-])cc1
MIC (Staphylococcus aureus [1]): 0.5 mg/L (≈ 1.24 µM)
MIC [2]: 0.5 mg/L (≈ 1.24 µM)
MIC (Escherichia coli [3]): 32 mg/L (≈ 79.1 µM)
MIC (Escherichia coli [4]): > 64 mg/L
MIC (Staphylococcus aureus [5]): 0.5 mg/L (≈ 1.24 µM)
MIC (Staphylococcus aureus [6]): 2 mg/L (≈ 4.95 µM)

CCCC[C@H](CN(O)C=O)C(=O)N1CC=C[C@H]1C(=O)Nc1ccc(OC)cc1
MIC (Staphylococcus aureus [1]): 0.5 mg/L (≈ 1.28 µM)
MIC [2]: 2 mg/L (≈ 5.14 µM)
MIC (Escherichia coli [3]): > 64 mg/L
MIC (Escherichia coli [4]): > 64 mg/L
MIC (Staphylococcus aureus [5]): 1 mg/L (≈ 2.57 µM)
MIC (Staphylococcus aureus [6]): 2 mg/L (≈ 5.14 µM)

CCCC[C@H](CN(O)C=O)C(=O)N1CC=C[C@H]1C(=O)Nc1nnc(C(F)(F)F)s1
MIC (Staphylococcus aureus [1]): 32 mg/L (≈ 73.5 µM)
MIC [2]: 16 mg/L (≈ 36.7 µM)
MIC (Escherichia coli [3]): > 64 mg/L
MIC (Escherichia coli [4]): > 64 mg/L
MIC (Staphylococcus aureus [5]): 8 mg/L (≈ 18.4 µM)
MIC (Staphylococcus aureus [6]): 16 mg/L (≈ 36.7 µM)

CCCC[C@H](CN(O)C=O)C(=O)N1CC=C[C@H]1C(=O)N[C@@H](C)c1ccccc1
MIC (Staphylococcus aureus [1]): 4 mg/L (≈ 10.3 µM)
MIC [2]: 8 mg/L (≈ 20.6 µM)
MIC (Escherichia coli [3]): > 64 mg/L
MIC (Escherichia coli [4]): > 64 mg/L
MIC (Staphylococcus aureus [5]): 8 mg/L (≈ 20.6 µM)
MIC (Staphylococcus aureus [6]): 16 mg/L (≈ 41.3 µM)

CCCC[C@H](CN(O)C=O)C(=O)N1CC=C[C@H]1C(=O)N[C@H](C)c1ccccc1
MIC (Staphylococcus aureus [1]): 4 mg/L (≈ 10.3 µM)
MIC [2]: 4 mg/L (≈ 10.3 µM)
MIC (Escherichia coli [3]): > 64 mg/L
MIC (Escherichia coli [4]): > 64 mg/L
MIC (Staphylococcus aureus [5]): 2 mg/L (≈ 5.16 µM)
MIC (Staphylococcus aureus [6]): 16 mg/L (≈ 41.3 µM)

CCCC[C@H](CN(O)C=O)C(=O)N1CC=C[C@H]1C(=O)Nc1ccccc1
MIC (Staphylococcus aureus [1]): 4 mg/L (≈ 11.1 µM)
MIC [2]: 2 mg/L (≈ 5.56 µM)
MIC (Escherichia coli [3]): 64 mg/L (≈ 178 µM)
MIC (Escherichia coli [4]): > 64 mg/L
MIC (Staphylococcus aureus [5]): 1 mg/L (≈ 2.78 µM)
MIC (Staphylococcus aureus [6]): 8 mg/L (≈ 22.3 µM)

CCCC[C@H](CN(O)C=O)C(=O)N1CCC[C@H]1C(=O)Nc1ccc(F)c[n+]1[O-]
MIC (Staphylococcus aureus [1]): 0.25 mg/L (≈ 0.631 µM)
MIC [2]: 0.5 mg/L (≈ 1.26 µM)
MIC (Escherichia coli [3]): 64 mg/L (≈ 161 µM)
MIC (Escherichia coli [4]): 64 mg/L (≈ 161 µM)
MIC (Staphylococcus aureus [5]): 0.5 mg/L (≈ 1.26 µM)
MIC (Staphylococcus aureus [6]): 1 mg/L (≈ 2.52 µM)

O=C(O)c1cn(C2CC2)c2cc(N3CCNCC3)c(F)cc2c1=O [CIPROFLOXACIN]
MIC (Staphylococcus aureus [1]): 0.5 mg/L (≈ 1.51 µM)
MIC [2]: 0.25 mg/L (≈ 0.754 µM)
MIC (Escherichia coli [3]): < 0.0312 mg/L
MIC (Escherichia coli [4]): < 0.0312 mg/L
MIC (Staphylococcus aureus [5]): 1 mg/L (≈ 3.02 µM)
MIC (Staphylococcus aureus [6]): 0.5 mg/L (≈ 1.51 µM)

CC(=O)NC[C@H]1CN(c2ccc(N3CCOCC3)c(F)c2)C(=O)O1 [LINEZOLID]
MIC [2]: 0.5 mg/L (≈ 1.48 µM)
MIC (Escherichia coli [3]): > 64 mg/L
MIC (Escherichia coli [4]): > 64 mg/L

CC1(C)S[C@@H]2[C@H](NC(=O)Cc3ccccc3)C(=O)N2[C@H]1C(=O)O [PENICILLIN G]
MIC (Staphylococcus aureus [1]): 0.0625 mg/L (≈ 0.187 µM)
MIC [2]: 2 mg/L (≈ 5.98 µM)
MIC (Escherichia coli [3]): > 64 mg/L
MIC (Escherichia coli [4]): > 64 mg/L
MIC (Staphylococcus aureus [5]): 64 mg/L (≈ 191 µM)
MIC (Staphylococcus aureus [6]): 1 mg/L (≈ 2.99 µM)

CN[C@H](CC(C)C)C(=O)N[C@H]1C(=O)N[C@@H](CC(N)=O)C(=O)N[C@H]2C(=O)N[C@H]3C(=O)N[C@H](C(=O)N[C@H](C(=O)O)c4cc(O)cc(O)c4-c4cc3ccc4O)[C@H](O)c3ccc(c(Cl)c3)Oc3cc2cc(c3O[C@@H]2O[C@H](CO)[C@@H](O)[C@H](O)[C@H]2O[C@H]2C[C@](C)(N)[C@H](O)[C@H](C)O2)Oc2ccc(cc2Cl)[C@H]1O [VANCOMYCIN]
MIC (Escherichia coli [3]): > 64 mg/L
MIC (Escherichia coli [4]): > 64 mg/L
